Measured values reported in ChEMBL document CHEMBL4038305, “Benzoxaborole Antimalarial Agents. Part 5. Lead Optimization of Novel Amide Pyrazinyloxy Benzoxaboroles and Identification of a Preclinical Candidate” (J Med Chem, 2017).
Activity calls are given as the source filed them. The rule behind the calls is not given here.

Experiments:
[1] = tested on: Plasmodium falciparum; experiment: Antimalarial activity against Plasmodium falciparum K1 infected in human erythrocytes assessed as reduction in [3H]-hypoxanthine incorporation preincubated for 24 hrs followed by [3H]-hypoxanthine addition measured after 24 hrs by scintillation counting method; assay type: functional, cell-based
[2] = tested on: Salmonella typhimurium; experiment: Genotoxicity in Salmonella typhimurium TA100 assessed as number of revertants per plate at 500 ug/plate in absence of rat liver S9 fraction by Ames test (reference value: 154 +/- 9); assay type: toxicity; conditions: salmonella enterica subsp. enterica serovar typhimurium
[3] = tested on: Lymphocyte; experiment: Genotoxicity in human lymphocytes assessed as increase in frequency of micronucleated cells at 80 ug/mL after 3 hrs in presence of rat liver S9 fraction by micronucleus assay (reference value: 0.63%); assay type: toxicity, cell-based; conditions: s9, 3 h
[4] = tested on: Salmonella typhimurium; experiment: Genotoxicity in Salmonella typhimurium TA1535 assessed as number of revertants per plate at 1500 ug/plate in presence of rat liver S9 fraction by Ames test (reference value: 10); assay type: toxicity; conditions: salmonella enterica subsp. enterica serovar typhimurium
[5] = tested on: Salmonella typhimurium; experiment: Genotoxicity in Salmonella typhimurium TA1537 assessed as number of revertants per plate at 1500 ug/plate in presence of rat liver S9 fraction by Ames test (reference value: 11 +/- 4); assay type: toxicity; conditions: salmonella enterica subsp. enterica serovar typhimurium
[6] = tested on: Plasmodium falciparum; experiment: Antimalarial activity against Plasmodium falciparum T9/94 infected in human erythrocytes assessed as reduction in [3H]-hypoxanthine incorporation preincubated for 24 hrs followed by [3H]-hypoxanthine addition measured after 24 hrs by scintillation counting method; assay type: functional, cell-based
[7] = tested on: Rattus norvegicus; experiment: Genotoxicity in rat assessed as micronucleated polychromatic erythrocytes in bone marrow at 2000 mg/kg administered via oral gavage measured after 48 hrs post dose by micronucleus assay (reference value: 0.10 +/- 0.01%); assay type: toxicity, organism-based; conditions: in vivo
[8] = tested on: Salmonella typhimurium; experiment: Genotoxicity in Salmonella typhimurium TA98 assessed as number of revertants per plate at 150 ug/plate in absence of rat liver S9 fraction by Ames test (reference value: 14 +/- 6); assay type: toxicity; conditions: salmonella enterica subsp. enterica serovar typhimurium
[9] = tested on: Salmonella typhimurium; experiment: Genotoxicity in Salmonella typhimurium TA100 assessed as number of revertants per plate at 5 ug/plate in absence of rat liver S9 fraction by Ames test (reference value: 154 +/- 9); assay type: toxicity; conditions: salmonella enterica subsp. enterica serovar typhimurium
[10] = AUC (0 to infinity) in Sprague-Dawley rat at 5 mg/kg, po via gavage by HPLC/MS analysis; assay type: ADME, organism-based; design: dose 5 mg/kg, route oral, time infinity; conditions: in vivo
[11] = Volume of distribution at steady state in Beagle dog at 5 mg/kg, iv by HPLC/MS analysis; assay type: ADME, organism-based, Canis lupus familiaris; conditions: in vivo, read-out: Vdss
[12] = tested on: Salmonella typhimurium; experiment: Genotoxicity in Salmonella typhimurium TA1537 assessed as number of revertants per plate at 5000 ug/plate in absence of rat liver S9 fraction by Ames test (reference value: 19 +/- 9); assay type: toxicity; conditions: salmonella enterica subsp. enterica serovar typhimurium
[13] = tested on: Plasmodium falciparum; experiment: Antimalarial activity against Plasmodium falciparum 3D7 0087/N9 infected in NOD/SCID IL2R gamma null mouse assessed as decrease in parasitemia at 0.3 to 75 mg/kg up to 7 days post infection; assay type: functional, organism-based
How it was run: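 Human-erythrocyte-engrafted NODscidIL2Rγnull mice carrying P. falciparum Pf3D70087/N9 in peripheral blood; compound given orally once daily for four consecutive days.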

[14] = tested on: Lymphocyte; experiment: Genotoxicity in human lymphocytes assessed as replication index at 355.15 ug/mL after 28 hrs in absence of rat liver S9 fraction by micronucleus assay relative to control; assay type: toxicity, cell-based
How it was run: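 Human lymphocytes exposed for 3 h with or without rat liver S9, or 28 h without S9, with 1% DMSO as vehicle control. Replication index = (binucleated + 2 × multinucleated cells)/total cells. Cytotoxicity (%) = 100 − (RI treated/RI vehicle) × 100.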

[15] = tested on: Salmonella typhimurium; experiment: Genotoxicity in Salmonella typhimurium TA98 assessed as number of revertants per plate at 1.5 ug/plate in presence of rat liver S9 fraction by Ames test (reference value: 19 +/- 8); assay type: toxicity; conditions: salmonella enterica subsp. enterica serovar typhimurium
[16] = tested on: Salmonella typhimurium; experiment: Genotoxicity in Salmonella typhimurium TA1537 assessed as number of revertants per plate at 5000 ug/plate in presence of rat liver S9 fraction by Ames test (reference value: 11 +/- 4); assay type: toxicity; conditions: salmonella enterica subsp. enterica serovar typhimurium
[17] = tested on: Salmonella typhimurium; experiment: Genotoxicity in Salmonella typhimurium TA1537 assessed as number of revertants per plate at 15 ug/plate in absence of rat liver S9 fraction by Ames test (reference value: 19 +/- 9); assay type: toxicity; conditions: salmonella enterica subsp. enterica serovar typhimurium
[18] = tested on: Salmonella typhimurium; experiment: Genotoxicity in Salmonella typhimurium TA1537 assessed as number of revertants per plate at 5 ug/plate in absence of rat liver S9 fraction by Ames test (reference value: 19 +/- 9); assay type: toxicity; conditions: salmonella enterica subsp. enterica serovar typhimurium
[19] = tested on: Lymphocyte; experiment: Genotoxicity in human lymphocytes assessed as increase in frequency of micronucleated cells at 160 ug/mL after 3 hrs in presence of rat liver S9 fraction by micronucleus assay (reference value: 0.63%); assay type: toxicity, cell-based; conditions: s9, 3 h
[20] = tested on: Salmonella typhimurium; experiment: Genotoxicity in Salmonella typhimurium TA1537 assessed as number of revertants per plate at 500 ug/plate in absence of rat liver S9 fraction by Ames test (reference value: 19 +/- 9); assay type: toxicity; conditions: salmonella enterica subsp. enterica serovar typhimurium
[21] = tested on: Plasmodium falciparum; experiment: Antimalarial activity against Plasmodium falciparum 7G8 infected in human erythrocytes assessed as reduction in [3H]-hypoxanthine incorporation preincubated for 24 hrs followed by [3H]-hypoxanthine addition measured after 24 hrs by scintillation counting method; assay type: functional, cell-based
[22] = tested on: Plasmodium berghei; experiment: Antimalarial activity against Plasmodium berghei infected in Swiss Webster mouse assessed as mouse survival rate at 1 mg/kg administered once daily via oral gavage for 4 consecutive days beginning 1 hr after infection measured on day 5 post infection relative to control; assay type: functional
How it was run: (§1)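 Mice given an intraperitoneal injection of P. berghei-infected erythrocytes taken from a previously infected animal. Oral dosing once daily for 4 consecutive days, starting 1 h after infection. Vehicle: polyethylene glycol 300/propylene glycol/water (weight ratio 55/25/20). Percent survival recorded daily from day 4 to day 20. Chloroquine 30 mg/kg and vehicle-only groups served as controls.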

[23] = tested on: Plasmodium berghei; experiment: Antimalarial activity against Plasmodium berghei infected in Swiss Webster mouse assessed as mouse survival rate at 3 mg/kg administered once daily via oral gavage for 4 consecutive days beginning 1 hr after infection measured on day 4 post infection relative to control; assay type: functional
How it was run: (§2)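 P. berghei-infected erythrocytes taken from a previously infected mouse were injected intraperitoneally. Oral dosing, once daily for 4 consecutive days, began 1 h after infection, in polyethylene glycol 300/propylene glycol/water (55/25/20 by weight). Chloroquine at 30 mg/kg was the positive control, with a vehicle-only group. Percent survival was recorded daily from day 4 to day 20.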

[24] = tested on: Plasmodium berghei; experiment: Antimalarial activity against Plasmodium berghei infected in Swiss Webster mouse assessed as mouse survival rate at 3 mg/kg administered once daily via oral gavage for 4 consecutive days beginning 1 hr after infection measured on day 5 post infection relative to control; assay type: functional; how it was run: as §2
[25] = tested on: Plasmodium berghei; experiment: Antimalarial activity against Plasmodium berghei infected in Swiss Webster mouse assessed as mouse survival rate at 1.1 mg/kg administered once daily via oral gavage for 4 consecutive days beginning 1 hr after infection measured on day 4 post infection relative to control; assay type: functional; how it was run: as §1
[26] = tested on: Plasmodium berghei; experiment: Antimalarial activity against Plasmodium berghei infected in Swiss Webster mouse assessed as mouse survival rate at 11 mg/kg administered once daily via oral gavage for 4 consecutive days beginning 1 hr after infection measured on day 10 post infection relative to control; assay type: functional; how it was run: as §1
[27] = tested on: Plasmodium berghei; experiment: Antimalarial activity against Plasmodium berghei infected in Swiss Webster mouse assessed as mouse survival rate at 11 mg/kg administered once daily via oral gavage for 4 consecutive days beginning 1 hr after infection measured on day 14 post infection relative to control; assay type: functional; how it was run: as §1

SMILES: Cc1c(Oc2cnc(C(=O)N3CC(C)(O)C3)cn2)ccc2c1B(O)OC2
- IC50 [1]: 62 nM
- Activity [2]: 155
- Activity [3]: 0.74%
- Activity [4]: 10
- Activity [5]: 8
- IC50 [6]: 54 nM
- Activity [7]: 0.1%
- Activity [8]: 13
- Activity [9]: 152
- AUC(0-inf) [10]: 20800 ng·h/mL
- Vd [11]: 0.29 L/kg
- Activity [12]: 10
- Activity [13]: Active
- Activity [14]: 33%
- Activity [15]: 20
- Activity [16]: 9
- Activity [17]: 10
- Activity [18]: 15
- Activity [19]: 0.5%
- Activity [20]: 14
- IC50 [21]: 35 nM

SMILES: Cc1c(Oc2cnc(C(=O)NC(C)CO)cn2)ccc2c1B(O)OC2 (stereo not drawn)
- survival at 1 mg/kg [22]: 20%
- survival at 3 mg/kg [23]: 100%
- survival at 3 mg/kg [24]: 60%

SMILES: Cc1c(Oc2cnc(C(=O)N3CC(O)(C(F)(F)F)C3)cn2)ccc2c1B(O)OC2
- survival at 1.1 mg/kg [25]: 100%

SMILES: Cc1c(Oc2cnc(C(=O)N3CC(O)(C(C)C)C3)cn2)ccc2c1B(O)OC2
- survival at 11 mg/kg [26]: 20%
- survival at 1.1 mg/kg [25]: 100%
- survival at 11 mg/kg [27]: 0%
